Source: ChEMBL document CHEMBL1122773 (1984)
In brackets after ≈: the same amount, converted by molar mass.

Columns and labels:
Assay type in all cases: functional
[1] = tested on: Mus musculus; test: In vivo antibacterial activity against Bacteroides fragilis (UC no 6428) infected mice after sc administration
[2] = tested on: Mus musculus; test: In vivo antibacterial activity against Staphylococcus aureus (UC no 76) infected mice after sc administration
Procedure, shortened: (§1)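 Fresh drug solutions were given subcutaneously (0.2 mL) or by oral intubation (0.5 mL), per line. Dosing was immediately after infection, then daily for 4 consecutive days, with 3 further days of observation. CD50 was calculated by Spearman-Karber.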

[3] = tested on: Mus musculus; test: In vivo antibacterial activity against Staphylococcus aureus(UC 76) infected mice after oral administration; procedure, shortened: as §1
[4] = tested on: Mus musculus; test: In vivo antibacterial activity against Streptococcus pneumoniae I(UC 41) infected mice after oral administration; procedure, shortened: as §1
[5] = tested on: Prevotella melaninogenica; test: In vitro antibacterial activity against the anaerobic Bacteroides melaninogenicus (Strain UC no.6326)
Procedure, shortened: (§2)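 Agar dilution with serial twofold drug dilutions in Schaedler broth mixed into molten Wilkens-Chalgren agar. Strains grown 48 h on Schaedler agar, suspended to 0.5 McFarland, and 0.001 mL spotted by replicator. All steps done anaerobically. Incubation 48 h at 37 °C. MIC is the least drug inhibiting growth; a faint film or fewer than three colonies scored negative.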

[6] = tested on: Clostridioides difficile; test: In vitro antibacterial activity against the anaerobic Clostridium difficile (Strain UC no.6860); procedure, shortened: as §2
[7] = tested on: Clostridioides difficile; test: In vitro antibacterial activity against the anaerobic Clostridium difficile (Strain UC no.6861); procedure, shortened: as §2
[8] = tested on: Clostridium botulinum; test: In vitro antibacterial activity against the anaerobic Clostridium botulinum A(Strain UC no.6506)
[9] = tested on: Paeniclostridium sordellii; test: In vitro antibacterial activity against the anaerobic Clostridium sordellii (Strain UC no.6505); details: Paraclostridium sordellii; procedure, shortened: as §2
[10] = tested on: Escherichia coli; test: In vivo antibacterial activity against Escherichia coli(UC no 311) infected mice after sc administration; procedure, shortened: as §1
[11] = tested on: Pasteurella multocida; test: In vivo antibacterial activity against Pasteurella multocida(UC no 264) infected mice after sc administration; procedure, shortened: as §1
[12] = tested on: Plasmodium berghei; test: In vivo activity against Plasmodium berghei in mice (Mus musculus) on oral administration
[13] = tested on: Peptostreptococcus anaerobius; test: In vitro antibacterial activity against the anaerobic Peptostreptococcus anaerobius(Strain UC no.6321); procedure, shortened: as §2
[14] = tested on: Streptococcus pneumoniae; test: In vivo antibacterial activity against Streptococcus pneumoniae III(UC 3213) infected mice after oral administration (value in parenthesis is 95% confidence interval); procedure, shortened: as §1
[15] = tested on: Streptococcus pneumoniae; test: In vivo antibacterial activity against Streptococcus pneumoniae I (UC no 41) infected mice after sc administration (value in parenthesis is 95% confidence interval); procedure, shortened: as §1
[16] = tested on: Staphylococcus epidermidis; test: In vitro antibacterial activity against the aerobic Staphylococcus epidermidis (Strain UC no.719)
Procedure, shortened: (§3)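 Broth microdilution in brain/heart infusion broth with twofold drug dilutions. Inoculum was a standardized suspension giving 10⁵ viable cells/mL final. Plates were incubated 20 h at 37 °C. MIC (mcg/mL) = lowest concentration with no visible growth.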

[17] = tested on: Staphylococcus aureus; test: In vitro antibacterial activity against the aerobic Staphylococcus aureus (Strain UC no.6685); procedure, shortened: as §3
[18] = tested on: Staphylococcus epidermidis; test: In vitro antibacterial activity against the aerobic Staphylococcus epidermidis (Strain UC no.3389); procedure, shortened: as §3
[19] = tested on: Parabacteroides distasonis; test: In vitro antibacterial activity against the anaerobic Bacteroides distasonis (Strain UC no.6518)
[20] = tested on: Streptococcus pneumoniae; test: In vivo antibacterial activity against Streptococcus pneumoniae III (UC no 3213) infected mice after sc administration (value in parenthesis is 95% confidence interval); procedure, shortened: as §1
[21] = tested on: Bacteroides fragilis; test: In vivo antibacterial activity against Bacteroides fragilis(UC no 6428) infected mice after sc administration

CCC[C@@H]1C[C@@H](C(=O)N[C@@H]([C@H]2O[C@H](SC)[C@H](O)[C@@H](O)[C@H]2O)[C@H](C)Cl)N(C)C1 [CLINDAMYCIN]
CD50 [1]: 14.4 mg/kg | CD50 [2]: 5.7 mg/kg | CD50 [3]: 12.3 mg/kg | CD50 [4]: 45.5 mg/kg

CC[C@@H]1CCN[C@H](C(=O)N[C@@H]([C@H]2O[C@H](SC)[C@H](O)[C@@H](O)[C@H]2O)[C@H](C)Cl)C1 [PIRLIMYCIN]
MIC [5]: 0.06 µg/mL (≈ 0.146 µM) | MIC [6]: 500 µg/mL (≈ 1220 µM) | MIC [7]: 2 µg/mL (≈ 4.87 µM) | MIC [8]: < 0.03 µg/mL | MIC [9]: 0.5 µg/mL (≈ 1.22 µM) | CD50 [10]: >160 mg/kg | CD50 [11]: >160 mg/kg | CD50 [12]: >50 mg/kg | MIC [13]: 0.12 µg/mL (≈ 0.292 µM) | CD50 [14]: 17.7 mg/kg | CD50 [15]: 1.7 mg/kg | MIC [16]: 0.2 µg/mL (≈ 0.487 µM) | MIC [17]: > 25 µg/mL | MIC [18]: 0.2 µg/mL (≈ 0.487 µM) | MIC [19]: < 0.03 µg/mL | CD50 [20]: 2.7 mg/kg | CD50 [21]: <6.25 mg/kg
